In series [1] the test system is PBMC. The series is described as follows: Induction of IL-8 level in human PBMC at 0.5 uM by ELISA relative to LPS. The class given is functional. The procedure, abridged:
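Primary human PBMC stimulated overnight with compound at 0.5 μM; IL-8 in supernatant by ELISA, normalized to LPS (100 ng/mL) set at 100.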

Series [2] has as its system HepG2. The series is described as follows: Cytotoxicity against human HepG2 cells at 10 uM by MTT assay. The class given is functional. An outline of the steps:
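HepG2 viability by MTT at 10 μM compound; OD570–650 normalized to vehicle-treated cells in the same experiment.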

In series [3] the target is Toll-like receptor 4 (Homo sapiens) (UniProt O00206). Briefly: Activation of human TLR4 fransfectoma in HEK Blue cells at 0.5 uM relative to LPS. The class given is cell-based. The following applies: HEK293. The procedure, abridged:
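hTLR4 HEK Blue transfectoma cells incubated with compound at 0.5 μM for 20–22 h; SEAP read by QuantiBlue OD630. Values normalized to LPS (100 ng/mL) positive control set at 100.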

Series [4] concerns PBMC. Briefly: Induction of CD83 expression in CD11c+ HLA-DR+ population of human PBMC. The format is functional, cell-based. The procedure, abridged:
(§1)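 Human PBMC incubated overnight with compound at 5 μM; CD80 and CD83 measured by flow cytometry on gated CD11c+HLA-DR+ cells. Two independent experiments.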

The target of series [5] is T1, Toll-like receptor 4/MD-2 (Homo sapiens) (UniProt O00206+Q9Y6Y9). Briefly: Activation of human TLR4/MD2 complex expressed in HEK293 Blue cells coexpressing CD14 assessed as SEAP secretion at 10 uM after 20 to 24 hrs by SEAPorter assay in presence of Rhodobacter sphaeroides LPS. The format is cell-based. An outline of the steps: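 hTLR4/MD-2/CD14 transfectoma cells given 10 μM compound or 10 ng/mL LPS, with or without the TLR4 antagonist LPS-RS (Rhodobacter sphaeroides LPS; 12, 111, 1000 ng/mL). TLR4/NF-κB activation read as SEAP in supernatant. One-way ANOVA with Dunnett's test versus vehicle.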

In series [6] the target is Toll-like receptor 4/MD-2/CD14 (Mus musculus) (UniProt Q9QUK6+Q9JHF9+P10810). Briefly: Activation of mouse TLR4/MD2 complex in mouse RAW264.7 cells assessed as induction of NFkappaB activation incubated for 18 hrs.
For series [7], the system named is BMDC. Briefly: Induction of CD86 expression in TLR4-deficient CD11c+ population of mouse BMDC. The class given is functional. The procedure, abridged:
(§2)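 BMDC from wild-type or Tlr4−/− mice treated with compound or vehicle (0.5% DMSO); stained for CD11c plus CD40, CD80 or CD86. Marker expression assessed by flow cytometry on gated CD11c+ cells.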

For series [8], the system named is PBMC. The series is described as follows: Induction of IL-8 level in human PBMC at < 1 uM by ELISA. The class given is functional, cell-based. The procedure, abridged:
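Mouse BMDC or human PBMC stimulated overnight with graded compound concentrations; IL-6 (mouse) or IL-8 (human) in supernatant by ELISA. Mean ± SEM of triplicates, two independent experiments.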
On the technique in general: An ELISA detects its analyte on a solid surface through an enzyme-linked reagent.

In series [9] the target is T1, Toll-like receptor 4/MD-2 (Homo sapiens). The series is described as follows: Activation of human TLR4/MD2 complex expressed in HEK293 Blue cells coexpressing CD14 assessed as SEAP secretion at 10 uM after 20 to 24 hrs by SEAPorter assay. The class given is cell-based.
Series [10] concerns L929. Briefly: Induction of type 1 IFN release in mouse L929-ISRE cells assessed as luciferase release at 10 uM. The format is functional, cell-based. The procedure, abridged:
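Human PBMC incubated overnight with compound (10 μM), LPS (10 ng/mL) or vehicle; type I IFN in supernatant quantified as luciferase release from L929-ISRE reporter cells. Mean ± SEM of triplicates.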

In series [11] the target is T1, Toll-like receptor 4/MD-2 (Homo sapiens). The series is described as follows: Activation of human TLR4/MD2 complex in human THP1 cells assessed as induction of NFkappaB activation incubated for 18 hrs. The format is cell-based. The following applies: THP-1. An outline of the steps:
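CellSensor THP-1 or RAW264.7 cells carrying an NF-κB-driven FRET β-lactamase reporter; graded compound concentrations for 18 h. NF-κB activation normalized to LPS (5 ng/mL) and expressed as percent activation.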

The subject of series [12] is PBMC. The series is described as follows: Cytotoxicity against human PBMC at 10 uM after 18 hrs incubation by MTT assay. The class given is cell-based. The procedure, abridged: (§3)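 Human PBMC or mouse BMDC incubated 18 h with compound at 10 μM; viability by MTT assay, reported as percent.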
For orientation: Tetrazolium dyes change colour on reduction, which living cells bring about.

The subject of series [13] is BMDC. The series is described as follows: Induction of CD40 expression in wild type CD11c+ population of mouse BMDC. The class given is functional. The procedure, abridged:
as §2

The target in series [14] is Toll-like receptor 4 (Homo sapiens) (UniProt O00206). Briefly: Activation of human TLR4 complex expressed in MD2-deficient HEK293 Blue cells coexpressing CD14 assessed as SEAP secretion at 10 uM after 20 to 24 hrs by SEAPorter assay. The class given is cell-based.
Sequence of Toll-like receptor 4 (Homo sapiens) (O00206 whole entry): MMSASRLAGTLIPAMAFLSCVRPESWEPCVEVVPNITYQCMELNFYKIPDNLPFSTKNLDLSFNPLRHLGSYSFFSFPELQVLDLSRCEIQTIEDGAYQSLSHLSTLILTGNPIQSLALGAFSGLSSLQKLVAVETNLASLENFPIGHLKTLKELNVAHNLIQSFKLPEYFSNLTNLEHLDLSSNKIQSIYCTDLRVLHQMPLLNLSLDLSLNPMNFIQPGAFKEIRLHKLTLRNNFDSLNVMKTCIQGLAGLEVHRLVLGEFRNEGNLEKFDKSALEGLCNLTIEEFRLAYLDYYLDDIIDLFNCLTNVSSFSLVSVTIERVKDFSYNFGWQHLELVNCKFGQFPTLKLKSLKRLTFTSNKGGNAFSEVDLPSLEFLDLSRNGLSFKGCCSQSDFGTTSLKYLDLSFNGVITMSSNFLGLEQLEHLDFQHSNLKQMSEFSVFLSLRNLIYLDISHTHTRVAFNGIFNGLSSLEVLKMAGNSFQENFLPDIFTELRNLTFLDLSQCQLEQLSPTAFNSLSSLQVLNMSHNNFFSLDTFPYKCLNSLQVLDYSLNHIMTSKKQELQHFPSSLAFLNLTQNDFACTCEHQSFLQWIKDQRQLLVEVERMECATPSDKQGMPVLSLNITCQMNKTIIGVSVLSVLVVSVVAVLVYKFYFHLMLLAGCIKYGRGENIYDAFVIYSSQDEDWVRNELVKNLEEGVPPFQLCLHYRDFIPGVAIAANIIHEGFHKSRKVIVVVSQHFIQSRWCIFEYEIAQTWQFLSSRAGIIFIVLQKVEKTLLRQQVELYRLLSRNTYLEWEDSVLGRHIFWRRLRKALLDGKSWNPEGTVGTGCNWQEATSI
The test system of series [15] is PBMC. Briefly: Induction of CD80 expression in CD11c+ HLA-DR+ population of human PBMC. The format is functional, cell-based. An outline of the steps: as §1
The subject of series [16] is BMDC. The series is described as follows: Induction of CD86 expression in wild type CD11c+ population of mouse BMDC. The class given is functional. An outline of the steps:
as §2

In series [17] the test system is PBMC. Briefly: Induction of IL-8 expression in human PBMC by ELISA in presence of polymyxin B. The class given is functional, cell-based. The procedure, abridged: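 Human PBMC incubated overnight with compound, alone or with polymyxin B (10 μg/mL); IL-8 in supernatant by ELISA. Mean ± SEM of triplicates, two independent experiments.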
A short description of series [18]: Cytotoxicity against mouse BMDC at 10 uM after 18 hrs incubation by MTT assay. An outline of the steps:
as §3

The subject of series [19] is BMDC. Briefly: Induction of CD80 expression in wild type CD11c+ population of mouse BMDC. The class given is functional. An outline of the steps: as §2
The subject of series [20] is BMDC. The series is described as follows: Induction of IL-6 production in TLR4-deficient mouse BMDC at 10 uM by ELISA. The format is functional. An outline of the steps:
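BMDC from wild-type and TLR4-deficient mice stimulated with compound at 10 μM; IL-6 in culture supernatant by ELISA.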

Series [21] deals with T1, Toll-like receptor 4/MD-2 (Homo sapiens). The series is described as follows: Activation of human TLR4/MD2 complex expressed in HEK293 Blue cells assessed as SEAP secretion at 10 uM after 20 to 24 hrs by SEAPorter assay.
The subject of series [22] is BMDC. Briefly: Induction of CD80 expression in TLR4-deficient CD11c+ population of mouse BMDC. The class given is functional. An outline of the steps: as §2
Series [23] deals with BMDC. The series is described as follows: Induction of CD40 expression in TLR4-deficient CD11c+ population of mouse BMDC. The class given is functional. An outline of the steps:
as §2

Active and inactive are the calls of the source. The rule behind the calls is not given here.

For the molecule `Nc1cc(Nc2nc(C(=O)O)nc3ccccc23)cc(Oc2ccccc2)c1`, the Activity stood at 0.3% in series [1], 105% in [2] and 1.1% in [3].
The like results for `CCOC(=O)c1nc(Nc2cc(Oc3ccc(C)cc3)cc([N+](=O)[O-])c2)c2ccccc2n1` were, in that order, 0.4%, 108.8% and 0.5%.
For `NC(=O)c1nc(Nc2cc(Oc3ccccc3)cc([N+](=O)[O-])c2)c2ccccc2n1`, the Activity in [1] is 0.3%; in series [2] it was 78.4%; in series [3] it was 0%.
`CCOC(=O)c1nc(Nc2cc(Oc3ccccc3Cl)cc([N+](=O)[O-])c2)c2ccccc2n1`: the values for the Activity in series [2] and in [3] were 107.4% and 73.9%, respectively.
On to `O=C(O)c1nc(Nc2cc(Oc3ccccc3Br)cc([N+](=O)[O-])c2)c2ccccc2n1`, for which the Activity in [1] stood at 0%; in series [2], 96.3%; in [3] it was 1.6%.
For the molecule `CCOC(=O)c1nc(Nc2cc(Oc3c(C)cccc3C)cc([N+](=O)[O-])c2)c2ccccc2n1`, the Activity in [1] worked out at 0%; in [2], 106.3%; in [3] it was 0.6%.
The like results for `COC(=O)c1nc(Nc2cc(Oc3ccccc3)cc([N+](=O)[O-])c2)c2ccccc2n1` were, in that order, 0.2%, 116.4% and 0.4%.
`CCOC(=O)c1nc(Nc2cc(Oc3ccccc3)cc([N+](=O)[O-])c2)c2ccccc2n1`: the outcome in series [4], in series [6], in [8], in [9], in series [10] and in series [11] was Active. The result in [13], in series [15], in series [16], in series [17] and in [19] was Active. Moreover, the result in series [5], in series [7], in [14], in [20], in series [21] and in series [22] was inactive. Further, the result in series [23] was inactive. In addition, the Activity was 112% in [12], 93.5% in series [2], 117% in [18] and 49.1% in series [3].
`O=C(O)c1nc(Nc2cc(Oc3ccccc3)cc([N+](=O)[O-])c2)c2ccccc2n1`: the Activity was 0.5% in series [1], 84.5% in series [2] and 0.6% in [3].
The like results for `CCOC(=O)c1nc(Nc2cc(Oc3ccccc3CC)cc([N+](=O)[O-])c2)c2ccccc2n1` were, in that order, 3.2%, 98.9% and 4.2%.
The like results for `CCNC(=O)c1nc(Nc2cc(Oc3ccccc3)cc([N+](=O)[O-])c2)c2ccccc2n1` were, in that order, 1.5%, 107.4% and 2.2%.
On to `CCOC(=O)c1nc(Nc2cc(Oc3ccccc3C(F)(F)F)cc([N+](=O)[O-])c2)c2ccccc2n1`, for which the Activity was determined as 67.1% in [2] and 58.7% in series [3].
The like results for `CC(C)OC(=O)c1nc(Nc2cc(Oc3ccccc3Br)cc([N+](=O)[O-])c2)c2ccccc2n1` were, in that order, 106.5% and 67.8%.
On the same counts, the results for `CCOC(=O)c1nc(Nc2cc(Oc3ccccc3I)cc([N+](=O)[O-])c2)c2ccccc2n1` are 93.8% and 65.5%.
The like results for `CCOC(=O)c1nc(Nc2cc(Oc3ccccc3Br)cc([N+](=O)[O-])c2)c2ccccc2n1` were, in that order, 90.8% and 79%.
With `CC(C)OC(=O)c1nc(Nc2cc(Oc3ccccc3)cc([N+](=O)[O-])c2)c2ccccc2n1`, the Activity in [1] was 2.1%; in series [2], 65.6%; in series [3] it was 7.4%.
For the molecule `CCOC(=O)c1nc(Nc2cc(Oc3ccc4ccccc4c3)cc([N+](=O)[O-])c2)c2ccccc2n1`, the values for the Activity in series [1], in [2] and in [3] were 0%, 111.4% and 0.8%, respectively.
The like results for `CC(C)CCOC(=O)c1nc(Nc2cc(Oc3ccccc3)cc([N+](=O)[O-])c2)c2ccccc2n1` were, in that order, 2.2%, 63.4% and 8.4%.
In the case of `CCOC(=O)c1nc(Nc2cc(Oc3ccccc3C)cc([N+](=O)[O-])c2)c2ccccc2n1`, the Activity in [2] came out at 96.7%; in series [3], 45.5%.
`CCOC(=O)c1nc(Nc2cc(N)cc(Oc3ccccc3)c2)c2ccccc2n1`: the Activity came out at 0.3% in series [1], 106.1% in [2] and 0.6% in series [3].
On the same counts, the results for `CCOC(=O)c1nc(Nc2cc(Oc3cccc(C)c3)cc([N+](=O)[O-])c2)c2ccccc2n1` are 5.8%, 109.9% and 14.5%.

The record behind these values is ChEMBL document CHEMBL3352206, “Discovery of substituted 4-aminoquinazolines as selective Toll-like receptor 4 ligands” (Bioorg Med Chem Lett, 2014).
